{"source": "ChEMBL document CHEMBL1123129", "about": "“Hypolipidemic activity of indan-1,3-dione derivatives in rodents” (J Med Chem, 1985)", "key": {"Rattus norvegicus [1]": {"tested_on": "Rattus norvegicus", "test": "Compound was evaluated for the hypolipidemic activity in Sprague-Dawley rats at a dose of 20 mg/kg orally for Serum triglyceride at 9th day", "assay_type": "functional", "settings": "route oral", "in_short": "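Sprague–Dawley male rats (~350 g) received 20 mg/kg per day orally, with 1% CMC as the vehicle control; N = 6. Tail-vein blood was taken between 8:00 and 9:30 a.m. on days 9 and 16 and spun for 3 min to obtain serum. Cholesterol was measured by a modified Liebermann–Burchard reaction and triglyceride by kit. Values are % control ± SD; significance by Student's t test.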"}, "[2]": {"target": "Cholesterol 7-alpha-hydroxylase (Cytochrome P450 7A1) (Mus musculus, UniProt Q64505)", "sequence (Q64505 whole entry)": "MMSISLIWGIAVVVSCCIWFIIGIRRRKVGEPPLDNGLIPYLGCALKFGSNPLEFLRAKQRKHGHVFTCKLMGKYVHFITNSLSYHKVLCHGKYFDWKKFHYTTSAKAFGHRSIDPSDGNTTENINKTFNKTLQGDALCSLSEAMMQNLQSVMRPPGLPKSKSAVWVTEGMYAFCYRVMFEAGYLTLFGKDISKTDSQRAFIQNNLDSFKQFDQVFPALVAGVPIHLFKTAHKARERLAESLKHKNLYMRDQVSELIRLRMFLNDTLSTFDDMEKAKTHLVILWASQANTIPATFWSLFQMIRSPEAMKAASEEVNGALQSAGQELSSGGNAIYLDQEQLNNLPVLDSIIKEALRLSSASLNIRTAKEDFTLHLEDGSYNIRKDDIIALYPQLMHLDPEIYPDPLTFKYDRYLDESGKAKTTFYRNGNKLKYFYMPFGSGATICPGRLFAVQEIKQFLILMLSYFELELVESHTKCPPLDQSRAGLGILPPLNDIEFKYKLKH", "test": "In vitro percent Cholesterol 7-alpha-hydroxylase activity in mouse CF1 liver microsomes at 100 uM", "design": "species or system Microsome", "settings": "read-out: Control", "in_short": "(§1)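 Mouse liver enzymes assayed in vitro on 10% homogenates of CF1 male mouse liver, with test drug added at 50–200 μM. Each enzyme follows a published procedure. Protein is measured by Lowry. Activity is given as % of untreated control (X ± SD, N = 6).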"}, "Rattus norvegicus [3]": {"tested_on": "Rattus norvegicus", "test": "Compound was evaluated for the hypolipidemic activity at 20 mg/kg per day orally for 14 days on lipid content in rat small intestine.", "assay_type": "functional", "settings": "route oral", "in_short": "(§2)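 Male Sprague–Dawley rats were dosed orally for 14 days. Liver, small intestine and a 24-h fecal collection were lipid-extracted. Extracts were assayed for cholesterol (modified Liebermann–Burchard), triglyceride (enzymatic kit), neutral lipids, phospholipids and protein. Values are % of 1% CMC vehicle control, mean ± SD, N = 6.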"}, "Rattus norvegicus [4]": {"tested_on": "Rattus norvegicus", "test": "Compound was evaluated for the hypolipidemic activity at 20 mg/kg per day orally for 14 days on phospholipids content in rat lipoprotein chylomicron", "assay_type": "functional", "settings": "route oral", "in_short": "(§3)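 Male Sprague–Dawley rats (~300 g) were dosed orally each day. Blood was drawn from the abdominal vein. Lipoprotein fractions (chylomicron, VLDL, LDL, HDL) were separated by the Hatch–Lees and Havel methods. Each fraction was assayed for cholesterol, triglyceride (enzymatic kit), neutral lipids, phospholipids and Lowry protein. Values are % of 1% CMC vehicle control, N = 6.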"}, "Mus musculus [5]": {"tested_on": "Mus musculus", "test": "In Vivo effect for the hypolipidemic activity on Hepatic lipoprotein lipase in CF1 mice after 16 days administered orally at a dose of 10 mg/kg", "assay_type": "functional", "settings": "route oral", "in_short": "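CF1 male mice are dosed orally at 10–60 mg/kg per day for 16 days, with 1% CMC as the control vehicle. Liver is homogenized at 10% in 0.25 M sucrose + 0.001 M EDTA, pH 7.2. Enzymes are assayed by literature methods, with Lowry protein. Activity is given as % of control (X ± SD, N = 6), with p from Student's t test.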"}, "Mus musculus [6]": {"tested_on": "Mus musculus", "test": "Compound was evaluated for the hypolipidemic activity in CF1 male mice at a dose of 10 mg/kg orally for Serum cholesterol at 9th day.", "assay_type": "functional", "settings": "route oral", "in_short": "(§4)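 CF1 male mice received the agent orally in 1% CMC at 10–60 mg/kg per day. Tail-vein blood was taken on days 9 and 16. Serum cholesterol was measured by modified Liebermann–Burchard on duplicate 25-µL samples, and serum triglyceride on day 16 in duplicate 50-µL samples. Values are % of vehicle control, mean ± SD, N = 6; Student's t test.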"}, "Rattus norvegicus [7]": {"tested_on": "Rattus norvegicus", "test": "Compound was evaluated for the hypolipidemic activity at 20 mg/kg per day orally for 14 days on protein content in rat liver", "assay_type": "functional", "settings": "route oral", "in_short": "as §2"}, "Mus musculus [8]": {"organism": "Mus musculus", "test": "In Vitro evaluation for the CF1 liver enzyme activity on Mitochondrial citrate exchange at concentration 200 uM", "assay_type": "functional", "in_short": "as §1"}, "Rattus norvegicus [9]": {"tested_on": "Rattus norvegicus", "test": "Compound was evaluated for the hypolipidemic activity at 20 mg/kg per day orally for 14 days on phospholipids content in rat VLDL", "assay_type": "functional", "settings": "route oral", "in_short": "as §3"}, "Mus musculus [10]": {"tested_on": "Mus musculus", "test": "Compound was evaluated for the hypolipidemic activity in CF1 male mice at a dose of 40 mg/kg orally for Serum triglyceride at 16th day", "assay_type": "functional", "settings": "route oral", "in_short": "as §4"}, "Rattus norvegicus [11]": {"tested_on": "Rattus norvegicus", "test": "Compound was evaluated for the hypolipidemic activity at 20 mg/kg per day orally for 14 days on neutral lipids content in rat HDL", "assay_type": "functional", "settings": "route oral", "in_short": "as §3"}, "Rattus norvegicus [12]": {"tested_on": "Rattus norvegicus", "test": "Compound was evaluated for the hypolipidemic activity at 20 mg/kg per day orally for 14 days on cholesterol content in rat lipoprotein chylomicron", "assay_type": "functional", "settings": "route oral", "in_short": "as §3"}, "Mus musculus [13]": {"tested_on": "Mus musculus", "test": "Compound was evaluated for the hypolipidemic activity in CF1 male mice at a dose of 40 mg/kg orally for Serum cholesterol at 9th day", "assay_type": "functional", "settings": "route oral", "in_short": "as §4"}, "[14]": {"target": "T1, 3-hydroxy-3-methylglutaryl-coenzyme A reductase (Mus musculus) (UniProt Q01237)", "T1 sequence (whole entry)": "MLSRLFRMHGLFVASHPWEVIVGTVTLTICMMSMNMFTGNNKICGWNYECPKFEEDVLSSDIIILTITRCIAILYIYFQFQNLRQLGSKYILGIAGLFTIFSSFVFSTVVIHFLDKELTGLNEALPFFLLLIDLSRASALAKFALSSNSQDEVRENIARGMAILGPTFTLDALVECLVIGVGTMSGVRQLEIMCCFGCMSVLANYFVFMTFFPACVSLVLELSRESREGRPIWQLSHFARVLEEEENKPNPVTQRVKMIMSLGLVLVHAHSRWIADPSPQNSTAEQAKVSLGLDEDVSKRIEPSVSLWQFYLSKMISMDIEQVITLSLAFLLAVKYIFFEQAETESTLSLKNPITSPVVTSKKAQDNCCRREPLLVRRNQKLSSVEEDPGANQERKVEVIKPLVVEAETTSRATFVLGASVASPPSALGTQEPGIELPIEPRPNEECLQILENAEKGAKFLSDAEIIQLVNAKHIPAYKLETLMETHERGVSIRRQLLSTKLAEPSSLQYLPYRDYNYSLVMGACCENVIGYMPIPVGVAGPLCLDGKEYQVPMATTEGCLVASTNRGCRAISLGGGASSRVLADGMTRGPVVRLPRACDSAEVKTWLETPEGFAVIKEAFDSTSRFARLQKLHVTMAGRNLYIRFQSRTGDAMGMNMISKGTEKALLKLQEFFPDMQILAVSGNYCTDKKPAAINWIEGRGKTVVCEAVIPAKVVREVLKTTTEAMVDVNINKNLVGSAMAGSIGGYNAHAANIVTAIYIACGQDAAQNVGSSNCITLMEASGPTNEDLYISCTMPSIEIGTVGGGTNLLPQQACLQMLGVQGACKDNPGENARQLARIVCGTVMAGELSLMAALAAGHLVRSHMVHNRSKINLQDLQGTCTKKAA", "test": "In Vitro evaluation for the CF1 liver enzyme activity on HMG-CoA reductase at concentration 50 uM", "in_short": "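Liver was taken from CF1 male mice and made into 10% homogenates, which were incubated with test compound at 50, 100 or 200 µM. Each enzyme was assayed by its literature method, and protein was measured by Lowry. N = 6. Activity is expressed as % of untreated control ± SD.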"}, "Rattus norvegicus [15]": {"tested_on": "Rattus norvegicus", "test": "Compound was evaluated for the hypolipidemic activity at 20 mg/kg per day orally for 14 days on protein content in rat VLDL", "assay_type": "functional", "settings": "route oral", "in_short": "as §3"}}, "data": [{"smiles": "COc1ccc(C2C(=O)c3ccccc3C2=O)cc1", "note": "[ANISINDIONE]", "values": [{"measurement": "Control", "setting": "Rattus norvegicus [1]", "value": 73, "unit": "%"}, {"measurement": "activity at 100 µM", "setting": "[2]", "value": 144, "unit": "%"}, {"measurement": "Control", "setting": "Rattus norvegicus [3]", "value": 100, "unit": "%"}, {"measurement": "Control", "setting": "Rattus norvegicus [4]", "value": 135, "unit": "%"}, {"measurement": "Control", "setting": "Mus musculus [5]", "value": 83, "unit": "%"}, {"measurement": "Control", "setting": "Mus musculus [6]", "value": 82, "unit": "%"}, {"measurement": "Control", "setting": "Rattus norvegicus [7]", "value": 100, "unit": "%"}, {"measurement": "Control", "setting": "Mus musculus [8]", "value": 36, "unit": "%"}, {"measurement": "Control", "setting": "Rattus norvegicus [9]", "value": 128, "unit": "%"}, {"measurement": "Control", "setting": "Mus musculus [10]", "value": 73, "unit": "%"}, {"measurement": "Control", "setting": "Rattus norvegicus [11]", "value": 113, "unit": "%"}, {"measurement": "Control", "setting": "Rattus norvegicus [12]", "value": 96, "unit": "%"}, {"measurement": "Control", "setting": "Mus musculus [13]", "value": 79, "unit": "%"}, {"measurement": "Control", "setting": "[14]", "value": 107, "unit": "%"}, {"measurement": "Control", "setting": "Rattus norvegicus [15]", "value": 106, "unit": "%"}]}]}
